Structures can show the parent of a compound that is named as a salt.
Tests used:
Format in all cases: functional, organism-based
[1] = test system: Plasmodium falciparum; test: Growth inhibition after 72 hrs of Plasmodium falciparum W2 by SYBR green I assay; details: W2, 72 h
How it was run: (§1)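 Cultures were set up as for the ELISA arm: 0.5% parasitemia, 2% hematocrit, 72 h at 37°C, 5% O2/5% CO2/90% N2, twofold drug dilutions in duplicate. Plates were frozen at −80°C and thawed 2 h. 100 μl culture was mixed with an equal volume of SYBR green I in lysis buffer (Tris 20 mM pH 7.5, EDTA, saponin, Triton X-100), then held 1 h at RT. Fluorescence was read at 485/535 nm, with an uninfected-RBC background control. IC50/IC90 were derived by nonlinear fitting.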

[2] = test system: Plasmodium falciparum; test: Growth inhibition after 72 hrs of Plasmodium falciparum 3D7 by SYBR green assay; details: 3D7, 72 h; how it was run: as §1
[3] = test system: Plasmodium falciparum; test: Growth inhibition after 72 hrs of Plasmodium falciparum D6 by HRPII ELISA; details: D6, 72 h
How it was run: (§2)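 Ring-stage cultures (≥70% rings) diluted to 0.5% parasitemia, 2% hematocrit, in RPMI with Albumax I or 10% human serum. Incubated 72 h at 37°C under 5% O2/5% CO2/90% N2 in plates predosed in duplicate with twofold dilutions (chloroquine 3.8–242 nM, quinine 10.8–346 nM, mefloquine 1.1–37.7 nM). Plates were then frozen and thawed. Lysate was assayed by HRPII capture ELISA (IgM capture, HRP detector), A450. IC50/IC90 were derived by nonlinear fitting.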

[4] = test system: Plasmodium falciparum; test: Growth inhibition after 72 hrs of Plasmodium falciparum W2 by HRPII ELISA; details: W2, 72 h; how it was run: as §2
[5] = test system: Plasmodium falciparum; test: Growth inhibition after 72 hrs of Plasmodium falciparum 3D7 by HRPII ELISA; details: 3D7, 72 h; how it was run: as §2
[6] = test system: Plasmodium falciparum; test: Growth inhibition after 72 hrs of Plasmodium falciparum D6 by SYBR green I assay; details: D6, 72 h; how it was run: as §1

Structure (SMILES): CCN(CC)CCCC(C)Nc1ccnc2cc(Cl)ccc12 (configuration not stated) [CHLOROQUINE PHOSPHATE]
- IC90 [1]: 125 nM
- IC90 [2]: 26.4 nM
- IC90 [3]: 15.8 nM
- IC90 [4]: 129 nM
- IC90 [5]: 33.2 nM
- IC90 [6]: 16.1 nM

Structure (SMILES): C=CC1CN2CC[C@H]1C[C@H]2[C@H](O)c1ccnc2ccc(OC)cc12 (single isomer, unassigned) [QUININE HYDROCHLORIDE]
- IC50 [1]: 22.2 nM
- IC90 ([1]; read-out: IC90): 116 nM
- IC50 [2]: 6.9 nM
- IC90 [2]: 63.7 nM
- IC50 [3]: 6.7 nM
- IC90 [3]: 13.2 nM
- IC50 [4]: 15.1 nM
- IC90 [4]: 128 nM
- IC50 [5]: 5.9 nM
- IC90 [5]: 42.6 nM
- IC50 [6]: 6.6 nM
- IC90 [6]: 12.4 nM

Structure (SMILES): O[C@@H](c1cc(C(F)(F)F)nc2c(C(F)(F)F)cccc12)[C@H]1CCCCN1 [MEFLOQUINE HYDROCHLORIDE]
- IC90 ([1]; read-out: IC90): 12.2 nM
- IC50 [2]: 9.4 nM
- IC90 [2]: 29.8 nM
- IC50 [4]: 1.9 nM
- IC90 [4]: 8 nM
- IC50 [5]: 8.4 nM
- IC90 [5]: 25.6 nM
- IC50 [6]: 6.4 nM
- IC90 [6]: 23.3 nM

Source: ChEMBL document CHEMBL1146201, “Comparison of a SYBR green I-based assay with a histidine-rich protein II enzyme-linked immunosorbent assay for in vitro antimalarial drug efficacy testing and application to clinical isolates” (Antimicrob Agents Chemother, 2007)
